ChEMBL document CHEMBL3856196, “3-(Benzodioxan-2-ylmethoxy)-2,6-difluorobenzamides bearing hydrophobic substituents at the 7-position of the benzodioxane nucleus potently inhibit methicillin-resistant Sa and Mtb cell division” (Eur J Med Chem, 2016)
Values after ≈ are worked out from the molar mass of the structure shown.

What was measured:
Staphylococcus aureus [1] = test: Antibacterial activity against […] Staphylococcus aureus ATCC 29213 after 16 hrs by spectrophotometric analysis; format: functional; conditions: ATCC 29213, 16 h
[2] = Therapeutic index, ratio of TD90 for human MRC5 cells to MBC for […] Staphylococcus aureus ATCC 29213; format: cell-based; conditions: read-out: TI
Outline: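 Ratio of TD₉₀ (MTT assay on MRC-5, 24 h exposure) to MBC against MRSA ATCC 29213 (LB tube assay, wash-out and overnight regrowth by OD600).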

[3] = Cytotoxicity against human MRC5 cells assessed as reduction in cell viability after 24 hrs by MTT assay; format: toxicity, cell-based; conditions: mrc5, 24 h
Outline: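 MRC-5 lung fibroblasts (DMEM, 10% heat-inactivated calf serum, 37 °C, 5% CO₂) at 10⁴ cells/well were exposed 24 h to twofold serial dilutions in DMEM. Then 1 mg/ml MTT in serum-free DMEM for 3 h, DMSO solubilisation, A570. Cytotoxicity % = 100 − (sample OD/untreated OD) × 100; TD₅₀/TD₉₀ are concentrations cutting viability 50/90%.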

Staphylococcus aureus [4] = test: Antibacterial activity against Staphylococcus aureus; format: functional
[5] = test system: Mycobacterium tuberculosis; test: Antitubercular activity against Mycobacterium tuberculosis H37Rv by Alamar blue assay; format: functional
Outline: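 M. tuberculosis in 7H9 medium with ADC and 0.05% Tween 80; MIC by microplate Alamar Blue assay.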

Enterococcus faecalis [6] = test: Antibacterial activity against vancomycin-susceptible Enterococcus faecalis clinical isolates after 24 hrs by CLSI […] broth microdilution method; format: functional; conditions: for MBC: read-out: MBC99.9
Outline: (§1)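 CLSI broth microdilution on clinical isolates. Log-phase bacteria in saline at 1–2 × 10⁵ CFU/mL were mixed with compounds diluted in LB, final 0.097–100 μg/mL, for 24 h at 37 °C. MIC is the lowest concentration with total growth inhibition. For MBC, clear wells were plated on sheep-blood agar for 18 h; >99.9% kill versus untreated control. Triplicate.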

Staphylococcus aureus [7] = test: Antibacterial activity against methicillin-susceptible Staphylococcus aureus clinical isolates after 24 hrs by CLSI […] broth microdilution method; format: functional; conditions: for MBC: read-out: MBC99.9; outline: as §1
Staphylococcus aureus [8] = test: Antibacterial activity against methicillin-resistant Staphylococcus aureus clinical isolates after 24 hrs by CLSI […] broth microdilution method; format: functional; conditions: for MBC: read-out: MBC99.9; outline: as §1
Enterococcus faecalis [9] = test: Antibacterial activity against vancomycin-resistant Enterococcus faecalis clinical isolates after 24 hrs by CLSI […] broth microdilution method; format: functional; conditions: for MBC: read-out: MBC99.9; outline: as §1

Structure (SMILES): NC(=O)c1c(F)ccc(OCC2COc3ccc(N)cc3O2)c1F (centres undefined)
- MBC (Staphylococcus aureus [1]): 100 µg/mL (≈ 297 µM)
- MIC (Staphylococcus aureus [1]): 100 µg/mL (≈ 297 µM)

Structure (SMILES): NC(=O)c1c(F)ccc(OCC2COc3ccc(F)cc3O2)c1F (centres undefined)
- MBC (Staphylococcus aureus [1]): 2.5 µg/mL (≈ 7.37 µM)
- MIC (Staphylococcus aureus [1]): 2.5 µg/mL (≈ 7.37 µM)

Structure (SMILES): NC(=O)c1c(F)ccc(OCC2COc3ccc(Br)cc3O2)c1F (centres undefined)
- MBC (Staphylococcus aureus [1]): 0.625 µg/mL (≈ 1.56 µM)
- MIC (Staphylococcus aureus [1]): 0.625 µg/mL (≈ 1.56 µM)
- selectivity ratio [2]: > 1280
- TD90 [3]: > 800 µg/mL

Structure (SMILES): NC(=O)c1c(F)ccc(OCC2COc3ccccc3O2)c1F (centres undefined)
- MIC (Staphylococcus aureus [4]): 5 µg/mL (≈ 15.6 µM)
- MIC [5]: 16 µg/mL (≈ 49.8 µM)
- MIC90 (Enterococcus faecalis [6]): 25 µg/mL (≈ 77.8 µM)
- MBC (Enterococcus faecalis [6]): 50 µg/mL (≈ 156 µM)
- MIC90 (Staphylococcus aureus [7]): 3.12 µg/mL (≈ 9.71 µM)
- MBC (Staphylococcus aureus [7]): 12.5 µg/mL (≈ 38.9 µM)
- MIC90 (Staphylococcus aureus [8]): 3.12 µg/mL (≈ 9.71 µM)
- MBC (Staphylococcus aureus [8]): 6.25 µg/mL (≈ 19.5 µM)
- MIC90 (Enterococcus faecalis [9]): 25 µg/mL (≈ 77.8 µM)
- MBC (Enterococcus faecalis [9]): 50 µg/mL (≈ 156 µM)

Structure (SMILES): N#Cc1ccc2c(c1)OC(COc1ccc(F)c(C(N)=O)c1F)CO2 (centres undefined)
- MBC (Staphylococcus aureus [1]): 2.5 µg/mL (≈ 7.22 µM)
- MIC (Staphylococcus aureus [1]): 1.25 µg/mL (≈ 3.61 µM)

Structure (SMILES): NC(=O)c1c(F)ccc(OCC2COc3ccc([N+](=O)[O-])cc3O2)c1F (centres undefined)
- MBC (Staphylococcus aureus [1]): 2.5 µg/mL (≈ 6.83 µM)
- MIC (Staphylococcus aureus [1]): 1.25 µg/mL (≈ 3.41 µM)

Structure (SMILES): NC(=O)c1c(F)ccc(OCC2COc3cc(Cl)c(Cl)cc3O2)c1F (centres undefined)
- MBC (Staphylococcus aureus [1]): 5 µg/mL (≈ 12.8 µM)
- MIC (Staphylococcus aureus [1]): 2.5 µg/mL (≈ 6.41 µM)
- MIC [5]: 16 µg/mL (≈ 41 µM)
- MIC90 (Enterococcus faecalis [6]): 6.25 µg/mL (≈ 16 µM)
- MBC (Enterococcus faecalis [6]): 50 µg/mL (≈ 128 µM)
- MIC90 (Staphylococcus aureus [7]): 3.12 µg/mL (≈ 8 µM)
- MBC (Staphylococcus aureus [7]): 6.25 µg/mL (≈ 16 µM)
- MIC90 (Staphylococcus aureus [8]): 3.12 µg/mL (≈ 8 µM)
- MBC (Staphylococcus aureus [8]): 6.25 µg/mL (≈ 16 µM)
- MIC90 (Enterococcus faecalis [9]): 12.5 µg/mL (≈ 32 µM)
- MBC (Enterococcus faecalis [9]): 50 µg/mL (≈ 128 µM)

Structure (SMILES): NC(=O)c1c(F)ccc(OCc2ccc3c(c2)OCCO3)c1F
- MBC (Staphylococcus aureus [1]): 100 µg/mL (≈ 311 µM)
- MIC (Staphylococcus aureus [1]): 100 µg/mL (≈ 311 µM)

Structure (SMILES): NC(=O)c1ccc2c(c1)OC(COc1ccc(F)c(C(N)=O)c1F)CO2 (centres undefined)
- MIC (Staphylococcus aureus [1]): > 100 µg/mL

Structure (SMILES): CCCCNC(=O)c1ccc2c(c1)OC(COc1ccc(F)c(C(N)=O)c1F)CO2 (centres undefined)
- MIC (Staphylococcus aureus [1]): > 100 µg/mL

Structure (SMILES): NC(=O)c1c(F)ccc(OCC2COc3ccc(C(F)(F)F)cc3O2)c1F (centres undefined)
- MBC (Staphylococcus aureus [1]): 2.5 µg/mL (≈ 6.42 µM)
- MIC (Staphylococcus aureus [1]): 2.5 µg/mL (≈ 6.42 µM)
